Reference: PMC7581536 (Journal of pharmaceutical and biomedical analysis, 2020)

Legend:
[1] = system: KDMs; details: ref [18]–[19]; cited from earlier work
[2] = system: HIV-1; details: T cell lines, via inhibition of SHMT2; ref [23]; cited from earlier work
[3] = Non-specific binding to plastic centrifuge tubes; type: physicochemical; details: neat solution, water as matrix
[4] = Stability of stock solutions; type: physicochemical; details: stock solution (DMSO/ACN or ACN), 6 months at −20°C
Method in brief: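 Test compound stock at 2 mg/mL: 10 mg dissolved in 0.5 mL DMSO, then diluted with ACN. Internal standard stock at 100 µg/mL in ACN. Both kept at −20°C for 6 months.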

[5] = system: KDM5A; details: secondary targets KDM4D/4B/4A/6B/4C; ref [18], [20]–[21]; cited from earlier work
[6] = Pharmacokinetic study of JIB-04 in rats after i.v. and oral administration; type: in vivo, rat
Method in brief: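 Male adult SD rats with jugular vein cannulas. IV: single 5 mg/kg via jugular vein (n=5) as aqueous suspension in 12.5% cremophor EL/12.5% DMSO; blood at 2 min–24 h. Oral: single 15 mg/kg (n=6); blood at 5 min–24 h. Heparinised plasma (4000 rpm, 15 min) held at −80°C. 20 µL plasma precipitated with ACN (5 ng/mL IS, 0.1% acetic acid); UHPLC-MS/MS MRM; non-compartmental analysis per rat.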

[7] = Stability of JIB-04 in rat plasma; type: in vitro ADME; details: for RE (deviation from nominal concentration) / Calculated Concentration Mean ± SD: rat plasma; for Calculated Concentration Mean ± SD: n=6
Method in brief: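 Blank rat plasma spiked to 0.5, 1, 50 and 800 ng/mL, six replicates per condition. Held 18 h on bench at room temperature, 24 h in auto-sampler tray, or 3 months at −80°C. Freeze-thaw: three cycles of 2–3 h room-temperature thaw and 12–24 h at −80°C. Quantified against a same-day calibration curve; accuracy as RE%, precision as CV%.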

[8] = rats, oral 15 mg/kg, n=6, NCA (apparent)
[9] = auto-sampler (10 °C 24hr), nominal 0.5 ng/mL
[10] = auto-sampler (10 °C 24hr), nominal 1 ng/mL
[11] = auto-sampler (10 °C 24hr), nominal 50 ng/mL
[12] = auto-sampler (10 °C 24hr), nominal 800 ng/mL
[13] = bench top (18hr, RT), nominal 0.5 ng/mL
[14] = bench top (18hr, RT), nominal 1 ng/mL
[15] = bench top (18hr, RT), nominal 50 ng/mL
[16] = bench top (18hr, RT), nominal 800 ng/mL
[17] = long-term (−80 °C, 3 months), nominal 0.5 ng/mL
[18] = long-term (−80 °C, 3 months), nominal 1 ng/mL
[19] = long-term (−80 °C, 3 months), nominal 50 ng/mL
[20] = long-term (−80 °C, 3 months), nominal 800 ng/mL

Question: Which “activity against KDMs” value [1] does the source give for `Clc1ccc(NN=C(c2ccccc2)c2ccccn2)nc1` (single isomer, unassigned) [Z-isomer] here?
Answer: inactive

Question: Which results are given for `Clc1ccc(N/N=C(\c2ccccc2)c2ccccn2)nc1` [JIB-04]?
Answer: block of HIV-1 Tat expression, transactivation, and virus replication [2]: potently and selectively blocks; non-specific binding to plastic centrifuge tubes [3]: strongly binding; stability of stock solution [4]: stable; inhibitory activity against KDM5A [5]: maximal inhibitory activity; concentrations in pharmacokinetic samples ([6]; rat plasma, i.v. and oral samples): 2 to 6000 ng/mL; plasma concentration ([6]; rats, i.v. 5 mg/kg, after 24 h): 3.0 ± 1.0 ng/mL; plasma concentration ([6]; rats, i.v. 5 mg/kg, at 2 min): 5270 ± 527.2 ng/mL; AUC 0→24 ([6]; rats, i.v. 5 mg/kg, n=5, NCA): 3661.6 ± 371.4 ng·h/mL; AUC 0→inf ([6]; rats, i.v. 5 mg/kg, n=5, NCA): 3678.2 ± 369.0 ng·h/mL; CL ([6]; rats, i.v. 5 mg/kg, n=5, NCA): 22.845 ± 2.362 mL/min/kg; Half-life ([6]; rats, i.v. 5 mg/kg, n=5, NCA): 3.70 ± 0.5 h; MRT ([6]; rats, i.v. 5 mg/kg, n=5, NCA): 2.6 ± 0.3 h; Vd ([6]; rats, i.v. 5 mg/kg, n=5, NCA): 7.3576 ± 1.5306 L/kg; E/Z ratio in plasma ([6]; rats, i.v. samples, 5 min): 72; E/Z ratio in plasma ([6]; rats, i.v. samples, 2 h): 27; E/Z ratio in plasma ([6]; rats, i.v. samples, 24 h): 0.6; time to reach Cmax (range among subjects) ([6]; rats, oral 15 mg/kg): 0.5 ~ 4 h; oral bioavailability (F) ([6]; rats, oral 15 mg/kg vs i.v. 5 mg/kg): 44.4%; AUC 0→24 ([6]; rats, oral 15 mg/kg, n=6, NCA): 4880.8 ± 1015.3 ng·h/mL; AUC 0→inf ([6]; rats, oral 15 mg/kg, n=6, NCA): 4904.7 ± 1019.7 ng·h/mL; Cmax ([6]; rats, oral 15 mg/kg, n=6, NCA): 812.7 ± 201.2 ng/mL; Half-life ([6]; rats, oral 15 mg/kg, n=6, NCA): 3.2 ± 0.2 h; MRT ([6]; rats, oral 15 mg/kg, n=6, NCA): 4.4 ± 0.3 h; Tmax ([6]; rats, oral 15 mg/kg, n=6, NCA): 1.5 ± 1.4 h; CL [6, 8]: 53.903 ± 1.27 mL/min/kg; Vd [6, 8]: 14.9234 ± 3.6699 L/kg; plasma concentration ([6]; rats, oral 15 mg/kg, within 5 min): 122.9 ± 51.0 ng/mL; E/Z ratio in plasma ([6]; rats, oral samples, 5 min): 40; E/Z ratio in plasma ([6]; rats, oral samples, 2 h): 9; E/Z ratio in plasma ([6]; rats, oral samples, 24 h): 2.3; RE (deviation from nominal concentration) [7, 9]: −3.2%; Calculated Concentration Mean ± SD [7, 9]: 0.48 ± 0.01 ng/mL; RE (deviation from nominal concentration) [7, 10]: −3.5%; Calculated Concentration Mean ± SD [7, 10]: 0.97 ± 0.06 ng/mL; RE (deviation from nominal concentration) [7, 11]: −2.7%; Calculated Concentration Mean ± SD [7, 11]: 48.6 ± 3.3 ng/mL; RE (deviation from nominal concentration) [7, 12]: −0.1%; Calculated Concentration Mean ± SD [7, 12]: 799.0 ± 17.5 ng/mL; RE (deviation from nominal concentration) [7, 13]: 1.6%; Calculated Concentration Mean ± SD [7, 13]: 0.51 ± 0.02 ng/mL; RE (deviation from nominal concentration) [7, 14]: −6.9%; Calculated Concentration Mean ± SD [7, 14]: 0.93 ± 0.05 ng/mL; RE (deviation from nominal concentration) [7, 15]: −6.4%; Calculated Concentration Mean ± SD [7, 15]: 46.8 ± 0.7 ng/mL; RE (deviation from nominal concentration) [7, 16]: 2.4%; Calculated Concentration Mean ± SD [7, 16]: 819.0 ± 26.0 ng/mL; RE (deviation from nominal concentration) ([7]; freeze and thaw (−80 °C to RT), nominal 0.5 ng/mL): 1.4%; RE (deviation from nominal concentration) ([7]; freeze and thaw (−80 °C to RT), nominal 1 ng/mL): −0.8%; RE (deviation from nominal concentration) ([7]; freeze and thaw (−80 °C to RT), nominal 50 ng/mL): −2.1%; RE (deviation from nominal concentration) ([7]; freeze and thaw (−80 °C to RT), nominal 800 ng/mL): −0.9%; Calculated Concentration Mean ± SD ([7]; freeze and thaw (−80 °C to RT), three cycles, nominal 0.5 ng/mL): 0.51 ± 0.01 ng/mL; Calculated Concentration Mean ± SD ([7]; freeze and thaw (−80 °C to RT), three cycles, nominal 1 ng/mL): 0.99 ± 0.03 ng/mL; Calculated Concentration Mean ± SD ([7]; freeze and thaw (−80 °C to RT), three cycles, nominal 50 ng/mL): 49.0 ± 1.3 ng/mL; Calculated Concentration Mean ± SD ([7]; freeze and thaw (−80 °C to RT), three cycles, nominal 800 ng/mL): 793.0 ± 16.2 ng/mL; RE (deviation from nominal concentration) [7, 17]: −6.7%; Calculated Concentration Mean ± SD [7, 17]: 0.47 ± 0.02 ng/mL; RE (deviation from nominal concentration) [7, 18]: −6.9%; Calculated Concentration Mean ± SD [7, 18]: 0.93 ± 0.05 ng/mL; RE (deviation from nominal concentration) [7, 19]: −5.6%; Calculated Concentration Mean ± SD [7, 19]: 47.2 ± 1.3 ng/mL; RE (deviation from nominal concentration) [7, 20]: −6.9%; Calculated Concentration Mean ± SD [7, 20]: 745.0 ± 20.8 ng/mL; storage stability of plasma samples ([7]; stored at −80 °C for as long as 3 months): without apparent alteration; degradation in rat plasma ([7]; under the experimental conditions (Table 4)): no significant degradation
